Data published in ChEMBL document CHEMBL1132715, “Comparative molecular field analysis of hydantoin binding to the neuronal voltage-dependent sodium channel” (J Med Chem, 1999).

Tests used:
[1] = biological target: Sodium channel alpha subunits; brain (Types I, II, III) (Rattus norvegicus, UniProt P04775+P04774+P08104); experiment: In vitro inhibition of Voltage-gated sodium channel by the displacement of [3H]batrachotoxin A 20-alpha-benzoate in rat brain cerebral cortex synaptoneurosomes; assay type: tissue-based
Method in brief: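 Rat cerebral cortex gray matter synaptoneurosomes (~1 mg protein), washed in HEPES/choline chloride buffer pH 7.4 and stored at –70 °C. […] Filtration read-out; nonspecific binding taken with 300 μM veratridine. Points run in triplicate; IC50 by Probit analysis, using only 10–90% inhibition.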

[2] = Partition coefficient (logP); assay type: physicochemical; conditions: octanol/water

logP ([2]; read-out: logP)	logP [2]	Compound	IC50 [1] [µM]
2.46		O=C1NC(=O)C2(CCCCCc3ccccc32)N1 (stereo unspecified)	
1.96		O=C1NC(=O)C2(CCCCc3ccccc32)N1 (stereo unspecified)	
	2.96	CCCCC1(c2ccccc2C)NC(=O)NC1=O (stereo in doubt; 14b)	
1.52		CC12C(=O)NC(=O)N1CCc1ccccc12 (stereo unspecified)	
0.96		O=C1NC(=O)C2(CCc3ccccc32)N1 (stereo unspecified)	
2.96		CCCCC1(c2ccccc2C)NC(=O)NC1=O (stereo in doubt; 14a)	
1.46		O=C1NC(=O)C2(CCCc3ccccc32)N1 (stereo unspecified)	

Further lines, the molecule ahead of its results:

Compound	logP ([2]; read-out: logP)	logP [2]	IC50 [1] [µM]
CCCCCCC1(c2ccccc2)NC(=O)NC1=O (stereo unspecified)	3.4		13
O=C1NC(=O)C(c2ccccc2)(C2CCCCC2)N1 (stereo unspecified)	2.96		58
CCCCC1(c2cccc(C)c2)NC(=O)NC1=O (stereo unspecified)	2.96		
CCCCC1(c2ccc(C)cc2)NC(=O)NC1=O (stereo unspecified)	2.96		
NC(=O)N1c2ccccc2C=Cc2ccccc21 [CARBAMAZEPINE]	2.13		
CCN1C(=O)NC(=O)C1(C)c1ccccc1 (stereo unspecified)	2.02		
CCCCCCCC(O)(C(N)=O)c1ccccc1 (stereo unspecified)	3.7		9
CCCCCCCC1(c2ccccc2)NC(=O)NC1=O (stereo unspecified)	3.96		5
CCCCCCCCCC1(c2ccccc2)NC(=O)NC1=O (stereo unspecified)	4.96		5
